In ChEMBL document CHEMBL5370587, “Fungal Anthraquinone Photoantimicrobials Challenge the Dogma of Cationic Photosensitizers” (J Nat Prod, 2023):

Experiments:
A549 [1] = experiment: Phototoxicity against human A549 cells assessed as reduction in cell growth preincubated with compound for 24 hrs followed by blue light irradiation at 468 nm for 7 mins 30 sec and measured after 48 hrs by SRB assay; type: functional, cell-based; conditions: A549, light or radiation study
In short: (§1)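 Cells (A549 2000, AGS 2500, T24 1500 per well) seeded in Opti-MEM with 2.4% FCS. After 24 h, treated with 25.0−0.3 μM (six levels). After another 24 h, medium was replaced and cells got blue light (468±27 nm, 9.3 J/cm²). Held 48 h at 37 °C, 5% CO2, then TCA-fixed and SRB-stained, read at 540 nm. EC50 from variable-slope fit with 95% CI.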

A549 [2] = experiment: Phototoxicity against human A549 cells assessed as reduction in cell growth preincubated with compound for 24 hrs followed by green light irradiation at 519 nm for 22 mins 23 sec and measured after 48 hrs by SRB assay; type: functional, cell-based; conditions: A549, light or radiation study
In short: (§2)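 Cells (A549 2000, AGS 2500, T24 1500 per well) seeded in Opti-MEM with 2.4% FCS and dosed 24 h later at six concentrations, 25.0−0.3 μM. After a further 24 h, fresh medium was added and cells got green light (519±33 nm, 30.0 J/cm²). Then 48 h at 37 °C, 5% CO2. Read-out by TCA fixation, SRB stain and absorbance at 540 nm. EC50 from Hill fit with 95% CI.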

A549 [3] = experiment: Phototoxicity against human A549 cells assessed as reduction in cell growth preincubated with compound for 24 hrs under dark condition and measured after 48 hrs by SRB assay; type: functional, cell-based; conditions: A549, light or radiation study
In short: (§3)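 Dark control plate processed the same way: cells (A549 2000, AGS 2500, T24 1500 per well) in Opti-MEM with 2.4% FCS, dosed at 25.0−0.3 μM 24 h after seeding. Medium renewed after 24 h, then 48 h further at 37 °C, 5% CO2 without light. SRB read-out at 540 nm after TCA fixation. EC50 with 95% CI from variable-slope fit.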

A549 [4] = experiment: Photo index, ratio of EC50 for human A549 cells killed in the absence of light to EC50 for human A549 cells killed after irradiation; type: functional
In short: (§4)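 SRB assay: cells seeded in Opti-MEM with 2.4% FCS, treated 24 h later with 0.3–25.0 μM, medium replaced after 24 h. Duplicate plates were irradiated with blue light (468 nm, 9.3 J/cm²) or green light (519 nm, 30.0 J/cm²), or kept dark, then held 48 h at 37 °C, 5% CO₂. EC50 from Hill fit; photoindex = EC50 dark / EC50 irradiated.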

AGS [5] = experiment: Phototoxicity against human AGS cells assessed as reduction in cell growth preincubated with compound for 24 hrs followed by blue light irradiation at 468 nm for 7 mins 30 sec and measured after 48 hrs by SRB assay; type: functional, cell-based; conditions: light or radiation study; in short: as §1
AGS [6] = experiment: Phototoxicity against human AGS cells assessed as reduction in cell growth preincubated with compound for 24 hrs followed by green light irradiation at 519 nm for 22 mins 23 sec and measured after 48 hrs by SRB assay; type: functional, cell-based; conditions: light or radiation study; in short: as §2
AGS [7] = experiment: Phototoxicity against human AGS cells assessed as reduction in cell growth preincubated with compound for 24 hrs under dark condition and measured after 48 hrs by SRB assay; type: functional, cell-based; conditions: light or radiation study; in short: as §3
T-24 [8] = experiment: Phototoxicity against human T24 cells assessed as reduction in cell growth preincubated with compound for 24 hrs followed by blue light irradiation at 468 nm for 7 mins 30 sec and measured after 48 hrs by SRB assay; type: functional, cell-based; conditions: T-24, light or radiation study; in short: as §1
T-24 [9] = experiment: Phototoxicity against human T24 cells assessed as reduction in cell growth preincubated with compound for 24 hrs followed by green light irradiation at 519 nm for 22 mins 23 sec and measured after 48 hrs by SRB assay; type: functional, cell-based; conditions: T-24, light or radiation study; in short: as §2
T-24 [10] = experiment: Phototoxicity against human T24 cells assessed as reduction in cell growth preincubated with compound for 24 hrs under dark condition and measured after 48 hrs by SRB assay; type: functional, cell-based; conditions: T-24, light or radiation study; in short: as §3
T-24 [11] = experiment: Photo index, ratio of EC50 for human T24 cells killed in the absence of light to EC50 for human T24 cells killed after irradiation; type: functional; in short: as §4
Staphylococcus aureus [12] = experiment: Antibacterial activity against Staphylococcus aureus DSM1104 assessed as reduction in microbial growth preincubated for 60 mins under dark condition and measured after 20 to 24 hrs at room temperature by muller hinton broth based dilution assay; type: functional; conditions: time 20-24 hrs
In short: (§5)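 Bacteria grown overnight at 37 °C for 15−18 h in the dark, then set to 0.5 McFarland (read at 600 nm) and diluted 1:50 in Müller-Hinton broth to (2–8) × 10⁵ CFU/mL. Dark plate held at room temperature, then incubated at 37 °C. After 20−24 h, turbidity was read against the untreated growth control, with blanks subtracted. Compounds tested at ≥10 concentrations in biological triplicate.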

Escherichia coli [13] = experiment: Antibacterial activity against Escherichia coli DSM1103 assessed as reduction in microbial growth preincubated for 60 mins under dark condition followed by 428 nm light irradiation and measured after 20 to 24 hrs by muller hinton broth based dilution assay; type: functional; conditions: DSM1103, light or radiation study, time 21-25 hrs
In short: (§6)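 PhotoMIC (modified EUCAST broth microdilution): 0.5 McFarland suspensions diluted 1:50 in Mueller-Hinton broth (bacteria, 2–8 × 10⁵ CFU/mL) or 1:10 in double-strength RPMI-1640 (yeast, 0.5–2.5 × 10⁵ CFU/mL); ≥10 concentrations, biological triplicates; 60 min dark preincubation, then 30 J/cm² irradiation or dark duplicate plate; 37 °C, 20–24 h; turbidity versus growth control, blanks subtracted.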

Staphylococcus aureus [14] = experiment: Antibacterial activity against Staphylococcus aureus DSM1104 assessed as reduction in microbial growth preincubated for 60 mins under dark condition followed by 428 nm light irradiation and measured after 20 to 24 hrs by muller hinton broth based dilution assay; type: functional; conditions: DSM1104, light or radiation study, time 21-25 hrs; in short: as §6
Staphylococcus aureus [15] = experiment: Antibacterial activity against Staphylococcus aureus DSM1104 assessed as reduction in microbial growth preincubated for 60 mins under dark condition followed by 478 nm light irradiation and measured after 20 to 24 hrs by muller hinton broth based dilution assay; type: functional; conditions: DSM1104, light or radiation study, time 21-25 hrs; in short: as §6
Staphylococcus aureus [16] = experiment: Antibacterial activity against Staphylococcus aureus DSM1104 assessed as reduction in microbial growth preincubated for 60 mins under dark condition followed by 530 nm light irradiation and measured after 20 to 24 hrs by muller hinton broth based dilution assay; type: functional; conditions: DSM1104, light or radiation study, time 21-25 hrs; in short: as §6
Candida albicans [17] = experiment: Antifungal activity against Candida albicans 501670 assessed as reduction in microbial growth preincubated for 60 mins under dark condition and measured after 20 to 24 hrs at room temperature by RPMI-1640 based dilution assay
Candida albicans [18] = experiment: Antifungal activity against Candida albicans 501670 assessed as reduction in microbial growth preincubated for 60 mins under dark condition followed by 428 nm light irradiation and measured after 20 to 24 hrs by RPMI-1640 based dilution assay; conditions: Candida albicans, 501670, light or radiation study
Candida albicans [19] = experiment: Antifungal activity against Candida albicans 501670 assessed as reduction in microbial growth preincubated for 60 mins under dark condition followed by 478 nm light irradiation and measured after 20 to 24 hrs by RPMI-1640 based dilution assay; conditions: Candida albicans, 501670, light or radiation study
Candida albicans [20] = experiment: Antifungal activity against Candida albicans 501670 assessed as reduction in microbial growth preincubated for 60 mins under dark condition followed by 530 nm light irradiation and measured after 20 to 24 hrs by RPMI-1640 based dilution assay; conditions: Candida albicans, 501670, light or radiation study
Candida albicans [21] = experiment: Antifungal activity against Candida albicans 501670 assessed as reduction in microbial growth preincubated for 60 mins under dark condition followed by 428 to 530 nm light irradiation and measured after 20 to 24 hrs by muller hinton broth based dilution assay; type: functional; conditions: Candida albicans, 501670, light or radiation study; in the assay text read “RPMI-1640” for “muller hinton broth”; time 21-25 hrs
In short: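 Yeast set to 0.5 McFarland (530 nm), diluted 1:10 in double-strength RPMI-1640 to (0.5−2.5) × 10⁵ CFU/mL. Irradiated at H = 30 J/cm² after 60 min dark preincubation, then kept dark at 37 °C for 20−24 h. Growth inhibition by turbidity versus growth control, blanks subtracted. ≥10 concentrations in biological triplicate.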

Escherichia coli [22] = experiment: Antibacterial activity against Escherichia coli DSM1103 assessed as reduction in microbial growth preincubated for 60 mins under dark condition and measured after 20 to 24 hrs at room temperature by muller hinton broth based dilution assay; type: functional; conditions: time 20-24 hrs; in short: as §5
Escherichia coli [23] = experiment: Antibacterial activity against Escherichia coli DSM1103 assessed as reduction in microbial growth preincubated for 60 mins under dark condition followed by 428 to 530 nm light irradiation and measured after 20 to 24 hrs by muller hinton broth based dilution assay; type: functional; conditions: DSM1103, light or radiation study, time 21-25 hrs
In short: (§7)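 Bacterial inoculum set to 0.5 McFarland (600 nm) and diluted 1:50 in Müller-Hinton broth to (2–8) × 10⁵ CFU/mL. After 60 min dark preincubation the plate received H = 30 J/cm² from LED panels (468±27, 519±33, 478±22 or 523±33 nm). Incubated at 37 °C in the dark for 20−24 h. Turbidity read against growth control, blanks subtracted. ≥10 concentrations, biological triplicate.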

Staphylococcus aureus [24] = experiment: Antibacterial activity against Staphylococcus aureus DSM1104 assessed as reduction in microbial growth preincubated for 60 mins under dark condition followed by 428 to 530 nm light irradiation and measured after 20 to 24 hrs by muller hinton broth based dilution assay; type: functional; conditions: DSM1104, light or radiation study, time 21-25 hrs; in short: as §7

| Compound | EC50 (A549 [1]) | EC50 (A549 [2]) | EC50 (A549 [3]) | EC50 (AGS [5]) | EC50 (AGS [6]) | EC50 (AGS [7]) | EC50 (T-24 [8]) | EC50 (T-24 [9]) | EC50 (T-24 [10]) | MIC (Staphylococcus aureus [12]) | MIC (Candida albicans [17]) | MIC (Candida albicans [21]) | MIC (Escherichia coli [22]) | MIC (Escherichia coli [23]) | MIC (Staphylococcus aureus [24]) | other results |
| --- | --- | --- | --- | --- | --- | --- | --- | --- | --- | --- | --- | --- | --- | --- | --- | --- |
| COc1c(O)c(O)c2c(c1O)C(=O)c1cc(C)cc(O)c1C2=O | > 25 µM | 16.2 µM | > 25 µM | > 25 µM | > 25 µM | > 25 µM | > 25 µM | 11.6 µM | 24.7 µM | > 79 µM | > 79 µM |  |  |  |  | Ratio EC50 (A549 [4]): >1.5; Ratio EC50 (T-24 [11]): 2.1; MIC (Escherichia coli [13]): > 79 µM; MIC (Staphylococcus aureus [14]): 39.5 µM; MIC (Staphylococcus aureus [15]): 4.74 µM; MIC (Staphylococcus aureus [16]): 2.37 µM; MIC (Candida albicans [18]): 39.5 µM; MIC (Candida albicans [19]): 19.7 µM; MIC (Candida albicans [20]): 39.5 µM |
| Cc1cc(O[C@@H]2O[C@H](CO)[C@@H](O)[C@H](O)[C@H]2O)c2c(c1)C(=O)c1cc(O)cc(O)c1C2=O | > 25 µM |  | > 25 µM | > 25 µM |  | > 25 µM | > 25 µM |  | > 25 µM | > 115 µM | > 115 µM | > 115 µM | > 115 µM | > 115 µM | > 115 µM |  |
| Cc1cc(O[C@@H]2O[C@H](CO)[C@@H](O)[C@H](O)[C@H]2O)c2c(c1)C(=O)c1cc(O[C@@H]3O[C@H](CO)[C@@H](O)[C@H](O)[C@H]3O)cc(O)c1C2=O | > 25 µM |  | > 25 µM | > 25 µM |  | > 25 µM | > 25 µM |  | > 25 µM | > 84 µM | > 84 µM | > 84 µM | > 84 µM | > 84 µM | > 84 µM |  |
| COc1c(O)c(O)c2c(c1O)C(=O)c1cc(C)cc(O[C@@H]3O[C@H](CO)[C@@H](O)[C@H](O)[C@H]3O)c1C2=O | > 25 µM | > 25 µM | > 25 µM | > 25 µM | > 25 µM | > 25 µM | > 25 µM | > 25 µM | > 25 µM | > 105 µM | > 105 µM | > 105 µM | > 105 µM | > 105 µM | > 105 µM |  |
